Data on 21 compounds can be found in ChEMBL document CHEMBL2434889, “New orally effective 3-(2-nitro)phenylpropanamide analgesic derivatives: synthesis and antinociceptive evaluation” (Eur J Med Chem, 2013).

Active and inactive are the calls of the source.

For data set [1], the system named is Mus musculus. The data set is described as follows: Toxicity in mouse at 3 mg/kg, ip. Type of data set: organism-based. Details: dose 3 mg/kg, route intraperitoneal. To be noted: in vivo.
Data set [2] relates to Mus musculus. The data set is described as follows: Antinociceptive activity in mouse assessed as inhibition of acetic acid-induced writhing response at 3 mg/kg, ip after 10 mins measured for 10 mins. Particulars: route intraperitoneal. The format is functional. The method, boiled down: (§1)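 Mice (20–24 g) dosed intraperitoneally, then given 0.5% aqueous acetic acid i.p. at 10 ml/kg. Stretches (back arching, pelvic rotation, hind-limb extension) were counted in an observation beaker for 10 min, starting 10 min after the acid. % inhibition is versus the control group. n = 50 mice for control and reference groups, 10 per other treatment. ANOVA with Fisher PLSD.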
For orientation: Writhing tests count abdominal constrictions after an irritant is injected.

Data set [3] has as its system Mus musculus. Nature of the data set: Antinociceptive activity in mouse assessed as inhibition of acetic acid-induced writhing response at 100 umol/kg, ip after 10 mins measured for 10 mins. Type of data set: functional. Put shortly:
as §1

In data set [4] the test system is Mus musculus. Nature of the data set: Antinociceptive activity in mouse assessed as inhibition of acetic acid-induced writhing response at 15 mg/kg, ip after 10 mins measured for 10 mins. Type of data set: functional. To be noted: route intraperitoneal. The method, boiled down: as §1
In data set [5] the test system is Mus musculus. The data set is described as follows: Antinociceptive activity in mouse assessed as inhibition of acetic acid-induced writhing response at 100 umol/kg, po after 10 mins measured for 10 mins. Type of data set: functional. Put shortly: (§2)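 Oral dosing, with 8 mice per treatment group. Writhing was induced by 0.5% aqueous acetic acid i.p. (10 ml/kg). Stretches were tallied over 10 min, beginning 10 min after the acid. % inhibition of constrictions is relative to the control group. Statistics by ANOVA and Fisher PLSD.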

Data set [6] deals with Mus musculus. Nature of the data set: Antinociceptive activity in mouse assessed as inhibition of acetic acid-induced writhing response at 33.3 umol/kg, po after 10 mins measured for 10 mins. The format is functional. Put shortly:
as §2

Data set [7] has as its system Mus musculus. Nature of the data set: Antinociceptive activity in mouse assessed as inhibition of acetic acid-induced writhing response at 10 umol/kg, po after 10 mins measured for 10 mins. The format is functional. Put shortly: as §2
In data set [8] the test system is Mus musculus. Nature of the data set: Antinociceptive activity in mouse assessed as increase of forepaw licking latency at 100 umol/kg, ip measured after 15 to 60 mins by hot plate test. Type of data set: functional, organism-based. Put shortly:
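Hot-plate test at 55 °C with groups of 10 mice. Latency to forepaw licking was timed by stopwatch. Baseline was read twice before injection, and only mice reacting within 4–12 s were used. Readings were taken at 15, 30, 45 and 60 min after ip dosing, with a 30 s cutoff. Vehicle was physiological serum; morphine 5 mg/kg served as reference. Data are mean ± SEM, one-way ANOVA with Fisher PLSD.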

For data set [9], the system named is Mus musculus. Nature of the data set: Toxicity in mouse assessed as effect on locomotion at 33 to 100 umol/kg, ip measured after 25 to 35 mins. The format is organism-based. Particulars: in vivo. Put shortly: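 Mice were injected ip with drug or saline and returned at once to photocell-beam cages for 1 h. Horizontal locomotion was scored as cage crossings and analysed over 25–35 min post-treatment, the same window as the writhing counts. Methylphenidate 10 mg/kg and haloperidol 0.5 mg/kg served as stimulant and depressant references. Statistics by Fisher PLSD.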

Usually inhibition in vivo stands for the relative decrease from the control value, in per cent. With `O=C(CCc1cc2c(cc1[N+](=O)[O-])OCO2)N1CCN(c2ccc(Cl)c(Cl)c2)CC1`, in the data set with Mus musculus [1], the Activity entry is “Non-toxic”. Besides, in the data set with Mus musculus [2], the inhibition in vivo at 3 mg/kg is 22%.

Regarding `CC1CCCCN1C(=O)CCc1ccc2c(c1)OCO2` (configuration not stated), in the data set with Mus musculus [1], the Activity result was “Non-toxic”. The inhibition in vivo at 3 mg/kg with Mus musculus [2] is 20.1%.

`O=C(CCc1cc2c(cc1[N+](=O)[O-])OCO2)N1CCN(CCO)CC1`: the Activity result with Mus musculus [1] is given as “Non-toxic”. In the data set on Mus musculus [2], the inhibition in vivo at 3 mg/kg came to 32.9%.

Turning to `O=C(CCc1cc2c(cc1[N+](=O)[O-])OCO2)N1CCOCC1`, the Activity result in the data set with Mus musculus [1] is “Non-toxic”. In the data set on Mus musculus [2], the inhibition in vivo at 3 mg/kg came out at 31.4%.

In the case of `NC(=O)CCc1cc2c(cc1[N+](=O)[O-])OCO2`, in the data set on Mus musculus [1], the Activity result is listed as “Non-toxic”. The inhibition in vivo at 3 mg/kg with Mus musculus [2] is 14.8%.

For the compound `O=C(CCc1cc2c(cc1[N+](=O)[O-])OCO2)N1CCCCC1`, the inhibition in vivo at 100 µmol/kg in the data set on Mus musculus [3] came to 44.8%. Further, the Activity entry with Mus musculus [1] is on record as “Non-toxic”. Further, the inhibition in vivo at 3 mg/kg in the data set with Mus musculus [2] came to 25.2%.

Regarding `CCOC(=O)CCc1cc2c(cc1[N+](=O)[O-])OCO2`, the Activity result in the data set with Mus musculus [1] was “Non-toxic”. The inhibition in vivo at 3 mg/kg in the data set on Mus musculus [2] turned out to be 40.5%.

In the case of `COc1ccc(N2CCN(C(=O)CCc3cc4c(cc3N)OCO4)CC2)cc1`, the Activity result in the data set on Mus musculus [1] is “Non-toxic”. Also, the inhibition in vivo at 3 mg/kg in the data set with Mus musculus [2] was 21.5%.

As to `O=C(CCc1cc2c(cc1[N+](=O)[O-])OCO2)Nc1ccccc1`, the Activity result in the data set with Mus musculus [1] is “Non-toxic”. Also, the inhibition in vivo at 3 mg/kg in the data set with Mus musculus [2] was 12.9%.

Consider `COc1cc(CCC(=O)N2CCOCC2)c([N+](=O)[O-])cc1OC`, for which the Activity result with Mus musculus [1] is recorded as “Non-toxic”. Further, in the data set on Mus musculus [2], the inhibition in vivo at 3 mg/kg was 15.3%.

As to `COc1ccccc1N1CCN(C(=O)CCc2cc3c(cc2[N+](=O)[O-])OCO3)CC1`, in the data set with Mus musculus [1], the Activity entry is listed as “Non-toxic”. Besides, in the data set on Mus musculus [2], the inhibition in vivo at 3 mg/kg was determined as 4.8%.

In the case of `O=C(CCc1cc2c(cc1[N+](=O)[O-])OCO2)N1CCN(c2ccccc2)CC1`, the Activity entry in the data set on Mus musculus [1] is given as “Non-toxic”. Further, the inhibition in vivo at 3 mg/kg in the data set with Mus musculus [2] is 21.5%.

As for `COc1ccc(N2CCN(C(=O)CCc3ccc4c(c3)OCO4)CC2)cc1`, in the data set on Mus musculus [1], the Activity entry is on record as “Non-toxic”. In addition, in the data set with Mus musculus [2], the inhibition in vivo at 3 mg/kg was determined as 2.4%.

As to `O=C(CCc1cc2c(cc1[N+](=O)[O-])OCO2)N1CCN(c2ccc(F)cc2)CC1`, the Activity entry in the data set with Mus musculus [1] was “Non-toxic”. In the data set on Mus musculus [2], the inhibition in vivo at 3 mg/kg worked out at 14.3%.

As for `COc1cc(CCC(=O)N2CCCCC2)c([N+](=O)[O-])cc1OC`, the inhibition in vivo at 100 µmol/kg in the data set on Mus musculus [3] was found to be 39.1%. The Activity entry with Mus musculus [1] is recorded as “Non-toxic”. The inhibition in vivo at 3 mg/kg with Mus musculus [2] was 33%.

For the compound `COc1ccc(CCC(=O)N2CCCCC2)cc1OC`, in the data set on Mus musculus [1], the Activity result is recorded as “Non-toxic”. The inhibition in vivo at 3 mg/kg in the data set on Mus musculus [2] is under 0%.

Take `CC(=O)Oc1ccccc1C(=O)O` [ASPIRIN]: the inhibition in vivo at 15 mg/kg in the data set with Mus musculus [4] came to 62.3%. The inhibition in vivo at 100 µmol/kg in the data set on Mus musculus [3] turned out to be 59%; in the data set on Mus musculus [5], 31.2%.

Take `O=C(CCc1cc2c(cc1[N+](=O)[O-])OCO2)Nc1ccccn1`: the Activity result with Mus musculus [1] is on record as “Non-toxic”. In addition, the inhibition in vivo at 3 mg/kg with Mus musculus [2] turned out to be 10%.

Consider `O=C(CCc1ccc2c(c1)OCO2)N1CCCCC1`, for which the Activity result with Mus musculus [1] is “Non-toxic”. In addition, in the data set on Mus musculus [2], the inhibition in vivo at 3 mg/kg worked out at 53%.

For the compound `COc1ccc(N2CCN(C(=O)CCc3cc4c(cc3[N+](=O)[O-])OCO4)CC2)cc1`, the inhibition in vivo at 33.3 µmol/kg with Mus musculus [6] turned out to be 35.7%. For the same compound, in the data set on Mus musculus [7], the inhibition in vivo at 10 µmol/kg came to 28.6%. The inhibition in vivo at 100 µmol/kg stood at 50% in the data set on Mus musculus [3] and 40% with Mus musculus [5]. Also, the Activity entry in the data set with Mus musculus [1] and in the data set with Mus musculus [9] was “Non-toxic” each time. For the same compound, the result with Mus musculus [8] was inactive. For the same compound, the inhibition in vivo at 3 mg/kg with Mus musculus [2] was 37.2%.

Regarding `CCCCCCNC(=O)CCc1cc2c(cc1[N+](=O)[O-])OCO2`, the inhibition in vivo at 100 µmol/kg with Mus musculus [3] was determined as 26%. Besides, the Activity result in the data set with Mus musculus [1] is “Non-toxic”. In addition, the inhibition in vivo at 3 mg/kg in the data set with Mus musculus [2] came out at 38.6%.
